Measured values of several laboratories.
Compare with care: the assays were run in different laboratories.
Target: Ephrin type-B receptor 2 (EPHB2, Homo sapiens, UniProt P29323)
Sequence (P29323 19-1055, as in one of the studies): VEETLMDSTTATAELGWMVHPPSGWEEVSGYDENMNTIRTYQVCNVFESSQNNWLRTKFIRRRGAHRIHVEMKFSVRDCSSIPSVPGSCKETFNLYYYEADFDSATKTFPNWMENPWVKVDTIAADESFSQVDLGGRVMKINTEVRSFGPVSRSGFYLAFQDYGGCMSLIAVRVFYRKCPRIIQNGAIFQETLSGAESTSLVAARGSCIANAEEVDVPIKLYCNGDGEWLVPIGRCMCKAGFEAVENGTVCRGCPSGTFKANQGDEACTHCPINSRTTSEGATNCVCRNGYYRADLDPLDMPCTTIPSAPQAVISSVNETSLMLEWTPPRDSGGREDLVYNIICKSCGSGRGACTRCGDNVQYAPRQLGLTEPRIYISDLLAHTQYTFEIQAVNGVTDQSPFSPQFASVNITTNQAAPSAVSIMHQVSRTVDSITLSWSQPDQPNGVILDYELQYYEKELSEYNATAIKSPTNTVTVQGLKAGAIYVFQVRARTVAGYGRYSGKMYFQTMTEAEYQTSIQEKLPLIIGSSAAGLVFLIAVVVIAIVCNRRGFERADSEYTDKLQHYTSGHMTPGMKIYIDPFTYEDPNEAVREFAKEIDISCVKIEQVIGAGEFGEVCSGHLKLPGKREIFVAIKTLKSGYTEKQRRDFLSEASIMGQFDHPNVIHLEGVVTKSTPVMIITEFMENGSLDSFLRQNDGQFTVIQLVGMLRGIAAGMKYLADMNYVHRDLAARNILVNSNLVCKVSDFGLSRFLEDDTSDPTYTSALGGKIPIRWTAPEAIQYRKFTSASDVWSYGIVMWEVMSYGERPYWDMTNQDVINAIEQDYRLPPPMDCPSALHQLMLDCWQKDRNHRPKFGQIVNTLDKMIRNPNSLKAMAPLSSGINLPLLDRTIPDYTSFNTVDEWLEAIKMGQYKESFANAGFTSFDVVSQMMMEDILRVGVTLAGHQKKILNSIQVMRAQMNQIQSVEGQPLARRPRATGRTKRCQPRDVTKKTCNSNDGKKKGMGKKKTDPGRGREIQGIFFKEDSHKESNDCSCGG

SMILES | test | setting | measurement | result
CN(C)C1CCN(CC#Cc2nn(C3CCCC3)c3nc(NCc4ccccc4)ncc23)C1 (centres unmarked) | enzyme activity, inhibitor, FRET | 1 µM | inhibition | 8%
CC(C)CC(=O)N1CCc2nc(-c3ccc(Br)cc3)nc(N(C)Cc3ccccc3)c2C1 | cell-free assay, competition with immobilised ligand | 0.1 µM | remaining binding | 80%
COc1cc(Nc2cnc(C#N)c(O[C@H](C)CN(C)C)n2)ncc1-c1cnn(C)c1 | enzyme activity, inhibitor, radiometric | 1 µM | remaining activity | 110%
COc1ccc(COc2ccc(Cc3cnc(N)nc3N)cc2OC)cc1 | cell-free assay | 0.5 µM | remaining signal | 87.4%
Oc1cccc(-c2nc(N3CCOCC3)c3oc4ncccc4c3n2)c1 | enzyme activity, inhibitor | 10 µM | remaining activity | 105%
CNC(=O)Nc1ccc2c(c1)[C@@]1(CC2)OC(=O)N(CC(=O)N(Cc2ccc(F)cc2)[C@@H](C)C(F)(F)F)C1=O | cell-free assay, competition with immobilised ligand | 1 µM | remaining binding | 87%
CCCCNc1ncc2c(-c3ccc(F)cc3)nn(C[C@H]3CC[C@H](N)CC3)c2n1 | target engagement in cells, inhibitor, chemoproteomics | 20 mM | inhibition | 94.8%
COc1cc2ncnc(Nc3ccc(Oc4ccccc4)cc3C)c2cc1OC | enzyme activity, inhibitor | 1 µM | inhibition | 25%
c1ccc(CNc2nc(N3CCOc4ccccc43)nc3c2CCCC3)cc1 | target engagement in cells, inhibitor, chemoproteomics | 20 mM | inhibition | 2.6%
FC(F)(F)c1ccc2c(c1)nc(-c1cccnc1)n2C1CC1 | cell-free assay, competition with immobilised ligand | 1 µM | remaining binding | 83%
CCN(CC)CCNC(=O)c1c(C)[nH]c(/C=C2\C(=O)Nc3ccc(F)cc32)c1C | enzyme activity, inhibitor | 0.3 µM | inhibition | 2%
O=C(NS(=O)(=O)c1ccc(NCC2CCOCC2)c([N+](=O)[O-])c1)c1ccc(N2CCN(Cc3ccc(C(F)(F)F)cc3-c3ccc(Cl)cc3)CC2)cc1Oc1cnc2[nH]ccc2c1 | cell-free assay, competition with immobilised ligand | 1 µM | remaining binding | 100%
O=C(Nc1cnn(-c2csc(C(=O)NC3COC3)c2)c1)Nc1c(F)cccc1Cl | enzyme activity, inhibitor | 5 µM | remaining activity | 99.9%
COc1cc(Cl)c(C(=O)N[C@@H](CN[C@H]2CC[C@@H](N)CC2)Cc2ccc(C#N)cc2)cc1-c1ccc(CN[C@H](C)c2ccc(C)cc2)o1 | enzyme activity, inhibitor | 1 µM | remaining activity | 123%
C[C@H](c1ccnc(Nc2nc3ccc(-c4cc(N(C)C)ncn4)cc3[nH]2)c1)N1CCN(C(=O)CC(F)(F)F)CC1 | cell-free assay, competition with immobilised ligand | 0.1 µM | remaining binding | 93%
C#Cc1cccc(Nc2ncnc3cc(OCCOC)c(OCCOC)cc23)c1 | cell-free assay | 0.5 µM | remaining signal | 95.1%
COc1cc(/C=C/C(=O)CC(=O)/C=C/c2ccc(O)c(OC)c2)ccc1O | enzyme activity, inhibitor | 1 µM | activity vs control | 111%
FC(F)c1nc2ccccc2n1-c1nc(N2CCOCC2)nc(N2CCOCC2)n1 | enzyme activity, inhibitor | 10 µM | remaining activity | 106%
Nc1ncnc2occ(-c3ccc(NC(=O)Nc4cc(C(F)(F)F)ccc4F)cc3)c12 | cell-free assay | 20 µM | remaining signal | 0%
CC(C)(O)[C@H]1CC[C@H](Nc2ccc3ncc(-c4cccc(C(F)(F)F)c4)n3n2)CC1 | enzyme activity, inhibitor | 1 µM | remaining activity | 93.5%
CN1CC(Oc2cnc(C#N)cc2-c2ccn3nc(NC(=O)C4CC4)cc3c2)C1 | enzyme activity, inhibitor | 1 µM | inhibition | 4%
O=C(Nc1cccnn1)N1CCC(=Cc2cccc(Oc3ccc(C(F)(F)F)cn3)c2)CC1 | cell-free assay, competition with immobilised ligand | 1 µM | remaining binding | 100%
CNC(=O)c1cc(Oc2ccc(NC(=O)Nc3ccc(Cl)c(C(F)(F)F)c3)cc2)ccn1 | enzyme activity, inhibitor | 10 µM | inhibition | 95%
N#CCCc1ccc2c(c1)-c1[nH]c3ccc([N+](=O)[O-])cc3c1CC(=O)N2 | cell-free assay | 0.5 µM | remaining signal | 98.5%
Cc1ccc(Nc2nccc(N(C)c3ccc4c(C)n(C)nc4c3)n2)cc1S(N)(=O)=O | enzyme activity, inhibitor | 10 µM | inhibition | 44%
O=C(Nc1ccc(Oc2ccc(F)cc2)cc1)N1CCc2ncccc2[C@H]1c1ccc(F)cc1 | cell-free assay, competition with immobilised ligand | 1 µM | remaining binding | 91%
Cc1ccc(NC(=O)c2ccc(CN3CCN(C)CC3)cc2)cc1Nc1nc(-c2cccnc2)cs1 | cell-free assay | 0.5 µM | remaining signal | 95.3%
CN(C(=O)c1ccccc1)c1cc(N(C)c2ccc3c(c2)CCc2ccc(C(=O)NCCN4CCOCC4)cc2C3=O)ccc1F | cell-free assay, competition with immobilised ligand | 1 µM | remaining binding | 82%
CCCS(=O)(=O)Nc1ccc(F)c(C(=O)c2c[nH]c3ncc(-c4ccc(Cl)cc4)cc23)c1F | enzyme activity, inhibitor | 1 µM | inhibition | < 10%
